One series deals with L929. The series is described as follows: Cytotoxicity against mouse L929 cells assessed as reduction in cell viability up to 200 ug/ml after 5 days by MTT assay. Format: cell-based. The settings on record: l929, 120 h. The gist of the method: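 MTT viability assay in mouse fibroblasts, run on compounds active against TB, with 200 µg/mL as the highest test concentration.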
(In general: Tetrazolium assays rely on reduction of a dye to a coloured formazan, in cell work by metabolically active cells.)

The subject of series [1] is Mycobacterium tuberculosis. The series is described as follows: Antitubercular activity against Mycobacterium tuberculosis H37Rv strain at 6.25 ug/ml by microplate alamar blue assay. Format: functional.
Series [2] has as its system Mycobacterium tuberculosis. Description: Antitubercular activity against Mycobacterium tuberculosis H37Rv strain by BACTEC 460 radiometric assay. Format: functional, organism-based.

In brackets after ≈: the same amount, converted by molar mass.

With `O=C(NNC(=S)Nc1ccc(OC(F)(F)F)cc1)c1cc(C23CC4CC(CC(C4)C2)C3)c2ccccc2n1`, the Activity result in the series on L929 is “Non-toxic”. Moreover, in series [1], the inhibition (in general, the relative decrease from the control value, in per cent) at 6.25 µg/mL worked out at 89%. Further, in series [2], the IC50 (commonly the concentration that inhibits the measured activity by half) is 1.45 µM and the MIC90 (as a rule, the lowest concentration that inhibits either 90% of growth or 90% of the strains tested, depending on the study) turned out to be 6.25 µg/mL (≈ 11.6 µM).

For the molecule `Cc1cc(C)c(NC(=O)NNC(=O)c2cc(C34CC5CC(CC(C5)C3)C4)c3ccccc3n2)c(C)c1`, in the series with L929, the Activity result is listed as “Non-toxic”. Besides, 6.25 µg/mL produced 77% inhibition in series [1]. Further, in series [2], the midpoint of inhibition, the IC50, lay at 3.89 µM and the MIC90 was found to be 6.25 µg/mL (≈ 12.9 µM).

Turning to `CO[C@H]1/C=C/O[C@@]2(C)Oc3c(C)c(O)c4c(O)c(c(/C=N/N5CCN(C)CC5)c(O)c4c3C2=O)NC(=O)/C(C)=C\C=C\[C@H](C)[C@H](O)[C@@H](C)[C@@H](O)[C@@H](C)[C@H](OC(C)=O)[C@@H]1C` [RIFAMPIN], the inhibition at 6.25 µg/mL in series [1] worked out at 99%. Further, the MIC99 – broadly, an inhibitory concentration at the 99% level, which refers to growth in some studies and to a panel of isolates in others – in series [2] was determined as 0.2 µg/mL (≈ 0.243 µM).

For the molecule `O=C(NNC(=O)c1cc(C23CC4CC(CC(C4)C2)C3)c2ccccc2n1)c1cccc(C(F)(F)F)c1`, in the series with L929, the Activity entry is on record as “Non-toxic”. Moreover, at 6.25 µg/mL the inhibition in series [1] was 69%. Besides, in series [2], it took 5.75 µM to reach half-maximal inhibition (IC50) and the MIC90 is 6.25 µg/mL (≈ 12.7 µM).

Take `COc1ccc(OC)c(NC(=S)NNC(=O)c2cc(C34CC5CC(CC(C5)C3)C4)c3ccccc3n2)c1`: the Activity result with L929 is given as “Non-toxic”. In series [1], this molecule showed an inhibition at 6.25 µg/mL of 81%. Also, in series [2], 2.82 µM corresponded to half-maximal inhibition (IC50) and the MIC90 is 6.25 µg/mL (≈ 12.1 µM).

With `O=C(NNC(=S)Nc1ccc([N+](=O)[O-])cc1Cl)c1cc(C23CC4CC(CC(C4)C2)C3)c2ccccc2n1`, the Activity entry with L929 was “Non-toxic”. This molecule also yielded an inhibition at 6.25 µg/mL in series [1] of 96%. In series [2], this molecule gave a 50% inhibitory concentration (IC50) of 0.49 µM and an MIC90 of 6.25 µg/mL (≈ 11.7 µM).

As to `O=C(NNC(=O)c1cc(C23CC4CC(CC(C4)C2)C3)c2ccccc2n1)NC1CCCC1`, the Activity result in the series on L929 is recorded as “Non-toxic”. Further, the inhibition at 6.25 µg/mL in series [1] stood at 84%. In series [2], this molecule showed an IC50 of 2.75 µM and an MIC90 of 6.25 µg/mL (≈ 14.4 µM).

In turn, `NNC(=O)c1ccncc1` [ISONIAZID] yielded an MIC99 in series [2] of 0.1 µg/mL (≈ 0.729 µM).

Turning to `O=C(NNC(=O)c1cc(C23CC4CC(CC(C4)C2)C3)c2ccccc2n1)Nc1cccc(F)c1`, the Activity entry in the series on L929 was “Non-toxic”. The same molecule came in with an inhibition at 6.25 µg/mL in series [1] of 78%. Further, in series [2], the IC50 was 3.8 µM and the MIC90 is 6.25 µg/mL (≈ 13.6 µM).

Take `O=C(NNC(=O)c1cc(C23CC4CC(CC(C4)C2)C3)c2ccccc2n1)c1cccnc1`: in the series on L929, the Activity result is listed as “Non-toxic”. The molecule also came in with an inhibition at 6.25 µg/mL in series [1] of 74%. In addition, in series [2], the IC50 was 5.13 µM and the MIC90 is 6.25 µg/mL (≈ 14.7 µM).

Turning to `C=CCCCCCCCCC(=O)NNC(=O)c1cc(C23CC4CC(CC(C4)C2)C3)c2ccccc2n1`, the Activity entry with L929 is recorded as “Non-toxic”. Testing at 6.25 µg/mL in series [1] gave an inhibition of 50%. In series [2], this molecule had an IC50 of 12.9 µM and an MIC90 of 6.25 µg/mL (≈ 12.8 µM).

As to `CCCCCCNC(=O)NNC(=O)c1cc(C23CC4CC(CC(C4)C2)C3)c2ccccc2n1`, the Activity entry in the series with L929 is listed as “Non-toxic”. Moreover, 6.25 µg/mL produced 47% inhibition in series [1]. In series [2], this molecule showed an IC50 of 15.8 µM and an MIC90 of 6.25 µg/mL (≈ 13.9 µM).

With `O=C(NNC(=S)NC1CCCCC1)c1cc(C23CC4CC(CC(C4)C2)C3)c2ccccc2n1`, the Activity entry with L929 is recorded as “Non-toxic”. Besides, in series [1], testing at 6.25 µg/mL gave an inhibition of 0%. In addition, the MIC90 in series [2] came out at 6.25 µg/mL (≈ 13.5 µM).

`O=C(NNC(=O)C12CC3CC(CC(C3)C1)C2)c1cc(C23CC4CC(CC(C4)C2)C3)c2ccccc2n1`: the Activity entry in the series with L929 is reported as “Non-toxic”. The molecule also displayed an inhibition at 6.25 µg/mL in series [1] of 87%. Moreover, in series [2], the IC50 is 1.95 µM and the MIC90 turned out to be 6.25 µg/mL (≈ 12.9 µM).

Take `CCc1ccccc1NC(=S)NNC(=O)c1cc(C23CC4CC(CC(C4)C2)C3)c2ccccc2n1`: the Activity entry in the series on L929 is given as “Non-toxic”. In series [1], this molecule had an inhibition at 6.25 µg/mL of 89%. In series [2], this molecule showed an IC50 of 1.58 µM and an MIC90 of 6.25 µg/mL (≈ 12.9 µM).

For the molecule `CCCCCCCCCCCCCCCCNC(=O)NNC(=O)c1cc(C23CC4CC(CC(C4)C2)C3)c2ccccc2n1`, the Activity entry with L929 is on record as “Non-toxic”. The same molecule displayed an inhibition at 6.25 µg/mL in series [1] of 16%. In addition, in series [2], the IC50 is 56.2 µM and the MIC90 stood at 6.25 µg/mL (≈ 10.6 µM).

Take `O=C(NNC(=O)c1cc(C23CC4CC(CC(C4)C2)C3)c2ccccc2n1)c1ccncc1`: the Activity result with L929 was “Non-toxic”. In series [1], the inhibition at 6.25 µg/mL was 56%. In series [2], this molecule showed an IC50 of 11.5 µM and an MIC90 of 6.25 µg/mL (≈ 14.7 µM).

Take `CCNC(=S)NNC(=O)c1cc(C23CC4CC(CC(C4)C2)C3)c2ccccc2n1`: the Activity entry with L929 was “Non-toxic”. Also, testing at 6.25 µg/mL in series [1] gave an inhibition of 72%. In series [2], half-maximal inhibition (IC50) required 5.89 µM and the MIC90 came out at 6.25 µg/mL (≈ 15.3 µM).

As to `O=C(NNC(=O)N1CCOCC1)c1cc(C23CC4CC(CC(C4)C2)C3)c2ccccc2n1`, the Activity result in the series with L929 is on record as “Non-toxic”. In addition, 6.25 µg/mL produced 3% inhibition in series [1]. For the same molecule, in series [2], the midpoint of inhibition, the IC50, lay at 468 µM and the MIC90 turned out to be 6.25 µg/mL (≈ 14.4 µM).

With `O=C(NNC(=O)c1cccs1)c1cc(C23CC4CC(CC(C4)C2)C3)c2ccccc2n1`, in the series with L929, the Activity result is listed as “Non-toxic”. For the same molecule, in series [1], at 6.25 µg/mL the inhibition was 9%. In series [2], this molecule showed an IC50 of 148 µM and an MIC90 of 6.25 µg/mL (≈ 14.5 µM).

Turning to `O=C(NNC(=S)Nc1ccccc1C(F)(F)F)c1cc(C23CC4CC(CC(C4)C2)C3)c2ccccc2n1`, in the series on L929, the Activity result is “Non-toxic”. This molecule also returned an inhibition at 6.25 µg/mL in series [1] of 79%. In series [2], this molecule gave an IC50 of 2.88 µM and an MIC90 of 6.25 µg/mL (≈ 11.9 µM).

On to `CCCCCNC(=O)NNC(=O)c1cc(C23CC4CC(CC(C4)C2)C3)c2ccccc2n1`, for which the Activity entry with L929 is “Non-toxic”. For the same molecule, in series [1], testing at 6.25 µg/mL gave an inhibition of 55%. In series [2], this molecule showed an IC50 of 11.7 µM and an MIC90 of 6.25 µg/mL (≈ 14.4 µM).

For `COc1ccc(C)cc1NC(=S)NNC(=O)c1cc(C23CC4CC(CC(C4)C2)C3)c2ccccc2n1`, the Activity entry with L929 is given as “Non-toxic”. In series [1], the inhibition at 6.25 µg/mL came out at 12%. Further, in series [2], half-maximal inhibition (IC50) was put at 91.2 µM and the MIC90 stood at 6.25 µg/mL (≈ 12.5 µM).

On to `Cc1cccc(C)c1NC(=S)NNC(=O)c1cc(C23CC4CC(CC(C4)C2)C3)c2ccccc2n1`, for which the Activity result in the series on L929 is recorded as “Non-toxic”. In series [1], this molecule displayed an inhibition at 6.25 µg/mL of 51%. In series [2], it took 12.3 µM to reach half-maximal inhibition (IC50) and the MIC90 is 6.25 µg/mL (≈ 12.9 µM).

For `CC(=O)NNC(=O)c1cc(C23CC4CC(CC(C4)C2)C3)c2ccccc2n1`, in the series on L929, the Activity entry is “Non-toxic”. This molecule also returned an inhibition at 6.25 µg/mL in series [1] of 5%. In series [2], the IC50 was 324 µM and the MIC90 was 6.25 µg/mL (≈ 17.2 µM).

Consider `CC(C)(C)c1ccc(NC(=O)NNC(=O)c2cc(C34CC5CC(CC(C5)C3)C4)c3ccccc3n2)cc1`, for which, in the series with L929, the Activity entry was “Non-toxic”. Testing at 6.25 µg/mL in series [1] gave an inhibition of 37%. In series [2], this molecule showed an IC50 of 22.4 µM and an MIC90 of 6.25 µg/mL (≈ 12.6 µM).

For the molecule `COc1cc(NC(=O)NNC(=O)c2cc(C34CC5CC(CC(C5)C3)C4)c3ccccc3n2)cc(OC)c1OC`, the Activity result in the series with L929 is reported as “Non-toxic”. Further, the inhibition at 6.25 µg/mL in series [1] is 22%. In series [2], this molecule showed a concentration for half-maximal inhibition (IC50) of 41.7 µM and an MIC90 of 6.25 µg/mL (≈ 11.8 µM).

On to `O=C(NNC(=S)Nc1cccc(Cl)c1Cl)c1cc(C23CC4CC(CC(C4)C2)C3)c2ccccc2n1`, for which the Activity entry with L929 is “Non-toxic”. The molecule further registered an inhibition at 6.25 µg/mL in series [1] of 74%. In series [2], this molecule had an IC50 of 4.17 µM and an MIC90 of 6.25 µg/mL (≈ 11.9 µM).

Turning to `O=C(NNC(=O)c1cc(C23CC4CC(CC(C4)C2)C3)c2ccccc2n1)c1ccccc1`, the Activity result with L929 is listed as “Non-toxic”. The same molecule had an inhibition at 6.25 µg/mL in series [1] of 12%. In series [2], this molecule gave an IC50 of 107 µM and an MIC90 of 6.25 µg/mL (≈ 14.7 µM).
